Assay results taken from ChEMBL document CHEMBL1909618, “Non-steroidal dissociated glucocorticoid agonists: indoles as A-ring mimetics and function-regulating pharmacophores” (Bioorg Med Chem Lett, 2011).

Key:
Progesterone receptor = molecular target: T1, Progesterone receptor (Homo sapiens, UniProt P06401); assay: Displacement of tetramethylrhodamine-labeled RU-486 from human recombinant progesterone receptor expressed in baculovirus infected insect cells by fluorescence polarization assay
T1 sequence (P06401 whole entry): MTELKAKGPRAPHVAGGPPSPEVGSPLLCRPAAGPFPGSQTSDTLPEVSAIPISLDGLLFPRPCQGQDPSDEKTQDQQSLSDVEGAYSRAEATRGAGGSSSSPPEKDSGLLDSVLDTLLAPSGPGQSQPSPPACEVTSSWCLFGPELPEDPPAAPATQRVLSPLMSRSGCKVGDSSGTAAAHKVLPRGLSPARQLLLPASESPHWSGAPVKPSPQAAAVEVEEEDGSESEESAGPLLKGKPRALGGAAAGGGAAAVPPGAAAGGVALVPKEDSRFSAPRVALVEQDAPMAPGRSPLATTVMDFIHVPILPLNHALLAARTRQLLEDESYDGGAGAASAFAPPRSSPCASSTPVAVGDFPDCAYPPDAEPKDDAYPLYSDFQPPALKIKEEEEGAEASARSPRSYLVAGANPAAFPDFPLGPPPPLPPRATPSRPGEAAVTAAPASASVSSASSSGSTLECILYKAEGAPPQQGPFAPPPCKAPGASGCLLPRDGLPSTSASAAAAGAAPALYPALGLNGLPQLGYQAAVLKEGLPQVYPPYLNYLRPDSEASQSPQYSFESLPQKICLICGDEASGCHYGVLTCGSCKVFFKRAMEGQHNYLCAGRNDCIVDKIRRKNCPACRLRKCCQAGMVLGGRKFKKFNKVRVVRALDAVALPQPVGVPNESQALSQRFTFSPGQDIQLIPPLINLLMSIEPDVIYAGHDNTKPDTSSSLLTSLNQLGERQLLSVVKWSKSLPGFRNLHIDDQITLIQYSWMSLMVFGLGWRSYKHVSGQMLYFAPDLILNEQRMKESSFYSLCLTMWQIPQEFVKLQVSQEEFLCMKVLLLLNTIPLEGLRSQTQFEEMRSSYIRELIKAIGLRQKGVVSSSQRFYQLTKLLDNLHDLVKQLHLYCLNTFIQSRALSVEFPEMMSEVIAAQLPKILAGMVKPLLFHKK
Method in brief: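 Fluorescence polarization competition assays with recombinant human receptors in lysates of baculovirus-infected insect cells. Reactions contained 1% DMSO and ran 1 h at room temperature.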

[1] = Cmax in B10.R3 mouse at 30 mg/kg, po; assay type: ADME, organism-based; parameters: dose 30 mg/kg, route oral; conditions: in vivo
Method in brief: (§1)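 Mouse PK: IV dose 1 mg/kg in PEG400/water (70:30); oral dose 30 mg/kg given as a suspension in 30% Cremophor. Values are the mean of 3 mice.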

[2] = molecular target: T2, Glucocorticoid receptor (Homo sapiens) (UniProt P04150); assay: Agonist activity at glucocorticoid receptor in human HeLa cells transfected with luciferase gene linked to MMTV promoter assessed as luciferase transactivation activity relative to Dexamethasone; assay type: functional, cell-based
T2 sequence (whole entry): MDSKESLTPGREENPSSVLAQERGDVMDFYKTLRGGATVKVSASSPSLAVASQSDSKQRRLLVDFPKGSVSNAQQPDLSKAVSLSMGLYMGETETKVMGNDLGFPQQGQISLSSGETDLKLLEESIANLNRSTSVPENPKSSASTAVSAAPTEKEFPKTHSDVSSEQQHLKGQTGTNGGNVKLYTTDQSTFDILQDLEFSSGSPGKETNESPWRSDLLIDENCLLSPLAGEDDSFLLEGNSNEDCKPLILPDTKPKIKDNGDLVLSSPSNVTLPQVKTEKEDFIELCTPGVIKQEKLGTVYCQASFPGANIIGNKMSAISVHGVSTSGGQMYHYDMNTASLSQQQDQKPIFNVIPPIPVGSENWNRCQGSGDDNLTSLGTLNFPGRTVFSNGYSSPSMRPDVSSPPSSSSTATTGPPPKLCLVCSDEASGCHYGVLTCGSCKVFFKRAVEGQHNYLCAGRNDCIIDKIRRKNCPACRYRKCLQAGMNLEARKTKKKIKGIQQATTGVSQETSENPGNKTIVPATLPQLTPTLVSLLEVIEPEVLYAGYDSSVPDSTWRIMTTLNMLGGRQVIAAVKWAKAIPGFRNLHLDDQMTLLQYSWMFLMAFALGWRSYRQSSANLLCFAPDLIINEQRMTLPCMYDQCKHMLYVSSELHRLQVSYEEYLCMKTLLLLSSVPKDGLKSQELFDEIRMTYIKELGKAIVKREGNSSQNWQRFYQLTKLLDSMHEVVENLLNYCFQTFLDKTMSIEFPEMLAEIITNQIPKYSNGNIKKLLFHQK
Method in brief: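 HeLa cells stably carrying an MMTV-luciferase construct were exposed to compound for 6 h at 37 °C, 5% CO2. Cells were then lysed and luminescence read with a Steady-Glo reagent. EC50 and % maximal efficacy were reported.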

Mus musculus [3] = assay: Antiarthritic activity in B10.R3 mouse collagen-induced arthritis model assessed as AUC of disease progression inhibition at 30 mg/kg, po qd for 5 weeks; assay type: functional; conditions: B10.R3, 840 h
Method in brief: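 B10.RIII mice immunized with porcine type II collagen plus complete Freund's adjuvant were enrolled at the first signs of arthritis. They were dosed orally once daily for 5 weeks; vehicle was 30% Cremophor RH. All four paws were scored 1–4 (maximum 16 per animal). Disease-score AUCs from 10 mice per group were compared with vehicle by Mann–Whitney test.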

Mus musculus [4] = assay: Antiinflammatory activity in po dosed mouse plasma assessed as inhibition of LPS-induced TNFalpha production administered 1 hr before LPS challenge measured after 1 hr; assay type: functional
Method in brief: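 Mice received compound orally in Cremophor RH 1 h before LPS challenge. Plasma TNF-α was measured 1 h after challenge. n = 8 per group; doses were 3 and 10 mg/kg.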

Homo sapiens [5] = species on record: Homo sapiens; assay: Selectivity ratio of IC50 for human recombinant glucocorticoid receptor to IC50 for human recombinant progesterone receptor
Homo sapiens [6] = species on record: Homo sapiens; assay: Selectivity ratio of IC50 for human recombinant glucocorticoid receptor to IC50 for human recombinant mineralocorticoid receptor
[7] = Half life in B10.R3 mouse at 1 mg/kg, iv; assay type: ADME, organism-based; parameters: dose 1 mg/kg, route intravenous; conditions: in vivo; method in brief: as §1
Glucocorticoid receptor = molecular target: T3, Glucocorticoid receptor (Homo sapiens, UniProt P04150); assay: Agonist activity at glucocorticoid receptor in human HeLa cells transfected with luciferase gene linked to MMTV promoter assessed as luciferase transactivation activity; assay type: functional, cell-based
T3 sequence (P04150 whole entry): T2 sequence (whole entry)

| IC50 (Progesterone receptor) [nM] | Cmax [1] [ng/mL] | Efficacy [2] [%] | Ratio IC50 (Homo sapiens [5]) | Ratio IC50 (Homo sapiens [6]) | half-life [7] [h] | EC50 (Glucocorticoid receptor) [nM] | Compound | inhibition in vivo at 30 mg/kg (Mus musculus [3]) [%] | ED50 (Mus musculus [4]) [mg/kg] |
| --- | --- | --- | --- | --- | --- | --- | --- | --- | --- |
| 207 | – | – | – | – | – | – | COc1ccc(F)cc1C(C)(C)C[C@@](O)(Cc1cc2ccccc2[nH]1)C(F)(F)F | – | – |
| 745 | 6190 | 10 | 100 | 100 | 2.5 | > 2000 | CC(C)(C[C@@](O)(Cc1cc2ccc(C#N)cc2[nH]1)C(F)(F)F)c1cc(S(C)(=O)=O)cc2c1OCC2 | 45 | < 3 |
